Legend:
[1] = molecular target: T1, C-C chemokine receptor type 2 (Homo sapiens, UniProt P41597); test: Displacement of [125I]-CCL2 from human CCR2 expressed in U2OS cells at 1 uM incubated for 150 mins by scintillation spectrometry; type: cell-based
Procedure, shortened: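 Membranes (15 µg protein) from U2OS cells stably expressing human CCR2 were incubated with 0.1 nM 125I-CCL2 for 150 min at 37 C. Buffer was 50 mM Tris-HCl pH 7.4 with 5 mM MgCl2 and 0.1% CHAPS. Test compound was 1 µM and nonspecific binding was defined with 10 µM INCB3344. Bound ligand was separated by filtration on PEI-coated GF/B filters and counted by scintillation. Result given as % displacement.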
Target sequence in this assay (P41597 whole entry, looked up): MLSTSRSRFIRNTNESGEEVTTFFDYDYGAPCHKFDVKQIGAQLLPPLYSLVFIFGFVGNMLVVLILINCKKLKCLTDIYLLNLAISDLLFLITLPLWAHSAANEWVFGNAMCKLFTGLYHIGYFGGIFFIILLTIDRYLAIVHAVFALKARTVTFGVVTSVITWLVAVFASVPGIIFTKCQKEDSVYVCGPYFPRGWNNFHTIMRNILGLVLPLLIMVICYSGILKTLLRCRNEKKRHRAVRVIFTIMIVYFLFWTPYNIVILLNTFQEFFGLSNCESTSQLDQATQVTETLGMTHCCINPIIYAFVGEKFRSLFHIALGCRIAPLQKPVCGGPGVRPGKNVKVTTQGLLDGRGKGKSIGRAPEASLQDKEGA

[2] = molecular target: C-C chemokine receptor type 2 (Mus musculus, UniProt P51683); test: Antagonist activity against mouse CCR2B expressed in human U2OS cells co-expressing beta-arrestin assessed as inhibition of mouse CCL2-induced beta-arrestin recruitment pre-incubated for 10 mins before mouse CCL2 stimulation for 90 mins by luminescence based assay; type: cell-based
[3] = molecular target: T1, C-C chemokine receptor type 2; test: Antagonist activity against human CCR2B expressed in Chem-1 cells assessed as inhibition of human CCL2-induced intracellular calcium flux incubated for 10 mins by Fluo-4 AM dye based intracellular calcium flux assay; type: functional, cell-based
Target sequence in this assay (P41597 whole entry): as the sequence (P41597 whole entry, looked up) above

[4] = molecular target: T1, C-C chemokine receptor type 2; test: Displacement of [125I]-CCL2 from human CCR2 expressed in U2OS cells incubated for 150 mins by scintillation spectrometry; type: cell-based
Target sequence in this assay (P41597 whole entry): as the sequence (P41597 whole entry, looked up) above

Sequence of C-C chemokine receptor type 2 (Mus musculus, UniProt P51683) (P51683 whole entry): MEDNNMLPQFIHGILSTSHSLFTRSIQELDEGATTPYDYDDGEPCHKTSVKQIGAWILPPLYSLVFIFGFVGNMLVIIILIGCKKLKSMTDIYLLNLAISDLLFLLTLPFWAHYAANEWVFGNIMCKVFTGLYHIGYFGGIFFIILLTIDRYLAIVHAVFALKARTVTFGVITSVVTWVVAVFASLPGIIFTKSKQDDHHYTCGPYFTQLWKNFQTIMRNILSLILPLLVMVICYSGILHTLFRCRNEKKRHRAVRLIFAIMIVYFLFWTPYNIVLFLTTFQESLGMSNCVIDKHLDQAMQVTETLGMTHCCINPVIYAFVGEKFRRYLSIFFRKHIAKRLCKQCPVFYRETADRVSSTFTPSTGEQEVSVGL

Compound	inhibition [1] [%]	IC50 [2] [µM]	IC50 [3] [µM]	Ki [4] [µM]
O=C(CCCN1CCC2(CC1)OCCc1ccccc12)NCc1cc(F)cc(C(F)(F)F)c1	4	> 30	0.18	
COc1ccc2c(c1)CCOC21CCN(CCCC(=O)NCc2cc(C(F)(F)F)cc(C(F)(F)F)c2)CC1	1	18	1.24	
O=C(NCc1cc(C(F)(F)F)cc(C(F)(F)F)c1)C(CCN1CCC2(CC1)OCCc1ccccc12)c1ccc(F)cc1 (stereo not given)	25	11.2	0.089	
Cc1ccc(-c2ccc3c(c2)C=C(C(=O)Nc2ccc(C[N+](C)(C)C4CCOCC4)cc2)CCC3)cc1		23		0.002
CC1Cc2ccccc2C2(CCN(CCCC(=O)NCc3cc(F)cc(C(F)(F)F)c3)CC2)O1 (stereo not given)	-10	> 30	12	
O=C(NCc1cc(F)cc(C(F)(F)F)c1)C(CCN1CCC2(CC1)OCCc1cc(O)ccc12)c1ccc(F)cc1 (stereo not given)		> 30	6.1	
O=C(CCCN1CCC2(CC1)OCCc1ccccc12)NCc1cc(C(F)(F)F)cc(C(F)(F)F)c1	10	24	0.684	
COc1ccc2c(c1)CCOC21CCN(CCCC(=O)NCc2cc(F)cc(C(F)(F)F)c2)CC1	-1	> 30	0.318	

These reach a lower IC50 [2]. Values come first.

inhibition [1] [%]	IC50 [2] [µM]	IC50 [3] [µM]	Ki [4] [µM]	Compound
7	3.63	0.173		O=C(NCc1cc(F)cc(C(F)(F)F)c1)C(CCN1CCC2(CC1)OCCc1ccccc12)c1ccc(F)cc1 (stereo not given)
0	3.67	0.462		CC1Cc2ccccc2C2(CCN(CCC(C(=O)NCc3cc(C(F)(F)F)cc(C(F)(F)F)c3)c3ccc(F)cc3)CC2)O1 (stereo not given)
9	8.01	1.6		CC1Cc2ccccc2C2(CCN(CCC(C(=O)NCc3cc(F)cc(C(F)(F)F)c3)c3ccc(F)cc3)CC2)O1 (stereo not given)
	4.16	0.163		COc1ccc2c(c1)CCOC21CCN(CCC(C(=O)NCc2cc(C(F)(F)F)cc(C(F)(F)F)c2)c2ccc(F)cc2)CC1 (stereo not given)
-7	4.63	0.353		COc1ccc2c(c1)CCOC21CCN(CCC(C(=O)NCc2cc(F)cc(C(F)(F)F)c2)c2ccc(F)cc2)CC1 (stereo not given)
	3.3	0.017		O=C(NCc1cc(C(F)(F)F)cc(C(F)(F)F)c1)C(CCN1CCC2(CC1)OCCc1ccccc12)C1CC1 (stereo not given)
	7.9	7.54		CC1Cc2ccccc2C2(CCN(CCCC(=O)NCc3cc(C(F)(F)F)cc(C(F)(F)F)c3)CC2)O1 (stereo not given)

— ChEMBL document CHEMBL3588778, “Synthesis and biological evaluation of spirocyclic antagonists of CCR2 (chemokine CC receptor subtype 2)” (Bioorg Med Chem, 2015)
